Measurements as given in the EternaBench riboswitch data.

System: MS2 coat protein
Assay: apparent Kd, MS2 coat protein; higher = weaker binding; RNA-MaP array; FMN 200 µM where present
How it was run: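 Designs were transcribed by stalled E. coli RNA polymerase on Illumina sequencing-chip clusters. They were titrated with SNAP-549-labelled MS2 coat protein from 0.7 or 1.5 nM, doubling to 3 µM, in 100 mM Tris-HCl pH 7.5, 80 mM KCl, 4 mM MgCl2, BSA, DTT, yeast tRNA and Tween-20, without and then with constant ligand. The apparent Kd is the median of filtered per-cluster fits after normalisation of green signal to red-channel RNA signal and control-cluster median Fmax.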

[1] = designed as: OFF switch for flavin mononucleotide, no ligand
[2] = ligand present: flavin mononucleotide, designed as: OFF switch for flavin mononucleotide
[3] = designed as: ON switch for flavin mononucleotide, no ligand
[4] = ligand present: flavin mononucleotide, designed as: ON switch for flavin mononucleotide

Sequence | apparent Kd [1] | apparent Kd [2] | apparent Kd [3] | apparent Kd [4]
AAAUUUAACGAAGGAUAUGGAUACAUGAGGAUCACCCAUGUAUAUUUUGUGAUCUUGUUUAAGAUCCAGAAGGUCGUAUACAUA | 24 nM | 56.1 nM |  | 
AAAUUUAACGAAGGAUAUGGUUACAUGAGGAUCACCCAUGUGUGCCUUGUGAUCUUGUUUAAGUUCCAGAAGGUCGUAUACAUA | 41.7 nM | 183 nM |  | 
AACAAGUGAGGAUAUGAUAAUACAACAAACAAACAUCUACAUCAGAAGGCACAUGAGGAUCACCCAUGUUAAUC | 22 nM | 27.2 nM |  | 
AACAAUCACAUAGGAUAUAGAAUAUUAUAUUUUUACAUGAGGAUCACCCAUGUUUUAUUGGGAUUCUAGAAGGAUGAGUAAUAA |  |  | 162 nM | 90.8 nM
AACAAUGGUUAACAUGAGGAUCACCCAUGUUGGAAGCCUUCACAGGAUAUGUAGCGGGCAUACGCACAGAAGGGUGAUCGCGGU |  |  | 37.5 nM | 32.6 nM
AACACACAUGAGGAUCACCCAUGUAAAAUUUAGCAAGGAUAUGGGUGCCGUAAUCGGUUACCAGAAGGUGCCUCAC |  |  | 103 nM | 59.8 nM
AACAGCUCGUCAGGAUAUAUUAUAAUAAUACGGCAGUUUGUACAUGAGGAUCACCCAUGUUGUAUGUAGAAGGGACGAGCUGAA | 9.86 nM | 8.91 nM |  | 
AACAGCUCGUCAGGAUAUAUUUACUUAUAUUGUAUUUAUGUACAUGAGGAUCACCCAUGUUGUUAGUAGAAGGGACGAGCUGAA | 7.42 nM | 7.32 nM |  | 
AACAGCUCGUCAGGAUAUAUUUUCUAAUUAUGUAUUUAUGUACAUGAGGAUCACCCAUGUUGUUAGUAGAAGGGACGAGCUGAA | 11.7 nM | 12.1 nM |  | 
AACAGGGAUUCAGGAUAUAUUAGCCGAGGCCGCGUAGAAGGGAAAUCCUGACAUGAGGAUCACCCAUGUCGACCCGCCUUCCAC |  |  | 23.1 nM | 22.9 nM
AACAGUACAGGAUAUACAUGAGGAUCACCCAUGUGAGAAUUAAGUGGCGUACCACAAUGUAGAAGGGUACUGGA | 77.4 nM | 65.5 nM |  | 
AACCCUUGUGUUAGGAUAUGUCACUACCAUAUGCGACAGAAGGAACAUGAGGAUCACCCAUGUGAGUUAGCCAA | 42.8 nM | 91.1 nM |  | 
AACCUACAUGAGGAUCACCCAUGUAAGGAUAUGGCAUGAUUUGCGUCAGCCCGUUAAGUUAGAAGGUGCGUCGG | 14.8 nM | 16 nM |  | 
AACGAAAGCCAAGGAUAUGCAGGUGACAUGAGGAUCACCCAUGUGGAUUGUGAUCCUUAACUGAUGCAGAAGGUGGAUCUGUUG | 513 nM | 322 nM |  | 
AACGAGCAGUAGAAGGGAUGUCUACGGACAUGAGGAUCACCCAUGUUGUGACUCCGAAAGGAGCGUCAGGAUAUACUGCUCAAA |  |  | 8.13 nM | 6.15 nM
AACGGGUGGGUAGGAUAUGGCUAUGUCUCAUUGCUAGAAGGACCAGCUGCUACAUGAGGAUCACCCAUGUCGUAGUGCAUCCAG |  |  | 88.2 nM | 13 nM
AACUCACAUGAGGAUCACCCAUGUGAGGAUAUGAUACUAUGUACUUCGGUACAUAGUAUCAGAAGGCAUGUGGA | 14.4 nM | 18.9 nM |  | 
AACUGACAUGAGGAUCACCCAUGUCAGGAUAUGACUUGAUAGAAAAUAAAAUAUCAUGUCAGAAGGGACAUGGG | 20.2 nM | 18.5 nM |  | 
AAGAAAGAAACGCAGGAUAUGCAAAACAAAACAUGAGGAUCACCCAUGUCUUACUUACAAACAAAGCAGAAGGGCGAAAGAAAGAA |  |  | 20.1 nM | 13.2 nM
AAGAAGUCAGGAUAUACAUGAGGAUCACCCAUGUAAAAGAAAGAAAAGGGAAAGAAAAGUAGAAGGGACAAGAA | 26.7 nM | 32.2 nM |  | 
AAGAAGUCAGGAUAUCCUGCUCGUCACUUGCGUGAUGAGUAGGAGAAGGGACAUGAGGAUCACCCAUGUAAAGU | 51.1 nM | 56.2 nM |  | 

Sequence | apparent Kd [1] | apparent Kd [2] | apparent Kd [3] | apparent Kd [4]
AAGACAUGAGGAUCACCCAUGUAAAGACCGGUCAAUCAAUGUGAGGAUAUUCCAUAAUUGAUAGGGAAGAAGGCACUGGGUUGA |  |  | 106 nM | 50.2 nM
AAGACAUGAGGAUCACCCAUGUAAAGACCGGUCGAUCAAUGUGAGGAUAUACCAUAAUUGAUAGGGUAGAAGGCACUGGGUUGA |  |  | 168 nM | 128 nM
AAGACAUGAGGAUCACCCAUGUAAAGACCGGUCGAUCAAUGUGAGGAUAUUCCAUAAUUGAUAGGGAAGAAGGCACUGGGUUGA |  |  | 177 nM | 130 nM
AAGAGUAGAGGAUAUACAUGAGGAUCACCCAUGUAAUCCAGAUAAGGAAGCAUGUCGUGUAGAAGGCUGCAUGA | 15.9 nM | 12.8 nM |  | 
AAGAUGCGGAUAGGAUAUGGAAAUUAAUAAAGACCAGAAGGAUUGGUCACACAACAUGAGGAUCACCCAUGUGUGUGUUGUGAA | 13.6 nM | 10.6 nM |  | 
AAGAUGCGGGUAGGAUAUGGAGAGAAAGAAAGACCAGAAGGACUGGUCACACAACAUGAGGAUCACCCAUGUGUGUGUUGCGAA | 11.8 nM | 8.91 nM |  | 
AAGAUGUAAGGAUAUGCUGCUCGUCACAAAAGUGAUGAGUAGCAGAAGGUACAUGAGGAUCACCCAUGUAGAGA | 31.4 nM | 55.7 nM |  | 
AAGAUGUCAGGAUAUGCUGCUCGUCACUUGCGUGAUGAGUAGCAGAAGGGACAUGAGGAUCACCCAUGUAAAGA | 154 nM | 244 nM |  | 
AAGCAUUGGCUUCUCAUCUACAUGAGGAUCACCCAUGUCGGGAGAAGGAGGCGUUGACGAAUAGCCUAGGAUAUCCUAACGUGC | 6.84 nM | 6.99 nM |  | 
AAGCCUAAUGAGAAGGUGUGUAUAAAUUAUAUACAAGGAUAUCGGUCAAGCAUGAAAACAUGAGGAUCACCCAUGUUAAGGCUU |  |  | 5.82 nM | 5.51 nM
AAGCCUACAAUGGUGUAAUGUACAUGAGGAUCACCCAUGUACAGAAGGUGGAAUGUAAAAGGUGCCAAGGAUAUGUAUGCGGGU | 12.6 nM | 16.4 nM |  | 
AAGCGAGGGACAGGAUAUGCGGCGAAACUCGCCGCAGAAGGGUCGACAUGAGGAUCACCCAUGUCCUUACGCUCCAAGUAGUGG |  |  | 101 nM | 250 nM
AAGCGAGGGACAGGAUAUGCGGCGGAACUCGCCGCAGAAGGGUCGACAUGAGGAUCACCCAUGUCCUUACGCUCCAAGUAGUGG |  |  | 131 nM | 425 nM
AAGCGGGCAGGAUAUGCGUACUCACGGGAAAACUGAAUGGUACAUGAGGAUCACCCAUGUAGAAGGGCUUUGAA | 48.4 nM | 36.3 nM |  | 
AAGCUAACCACAGGAUAUCCACAUGAGGAUCACCCAUGUUGCUGAAGAGCAGGAGAAGGGUGGUGGGCAGAGUGCGCUGUCGUG |  |  | 53.5 nM | 8.75 nM
AAGGAGUGAGGAUAUGCUGCUCGUCACUUGCGUGAUGAGUAGCAGAAGGCACAUGAGGAUCACCCAUGUAAAGA | 44.9 nM | 54.5 nM |  | 
AAGGAUCGAGGAUAUACAUAGAUACAGAUACAUGUAGACGUACAUGAGGAUCACCCAUGUAGAAGGCGAUUAUA | 72.6 nM | 220 nM |  | 
AAGGAUCGAGGAUAUACAUAGAUACAGAUUCAUGUAGAACUACAUGAGGAUCACCCAUGUAGAAGGCGAUCCUA | 38.4 nM | 291 nM |  | 
AAGGGAUGAGCGUAGGAUAUAGGAGAAGUGACAUGAGGAUCACCCAUGUAAAAGGAGGGAUGAGACUAGAAGGACGAGGUAGGAG |  |  | 107 nM | 125 nM
AAGUAAGGAGGAUAUACGUCAUAGACCGCAAUAUGUCAUAGACAUGAGGAUCACCCAUGUAGAAGGCUUUAACA | 34.7 nM | 26.2 nM |  | 
AAGUAGAUCCGAGGAUAUACAAUCCGGAAACGGUACAUGAGGAUCACCCAUGUAGAAGGCGGAUCUACAGGUACUAAAGUACCG | 6.33 nM | 9.45 nM |  | 
